The test system of one data set is Hepatocyte. As to the kind of experiment: Activation of prodrug to corresponding nucleoside triphosphate in Sprague-Dawley rat hepatocytes at 25 uM after 2 hrs. In kind it is cell-based. The gist of the method: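 Freshly isolated hepatocytes from fed Sprague–Dawley rats (250–300 g), >85% trypan blue viable, 20 mg/mL wet weight. Incubated 2 h at 37 °C in Krebs–bicarbonate buffer with 20 mM glucose and 1 mg/mL BSA; compound added from DMSO stock. Extract reconstituted in water; 2'-C-methyl-ATP measured by LC-MS/MS against an authentic triphosphate standard.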

Data set [1] is described as follows: Oral bioavailability in Sprague-Dawley rat. It is filed as ADME, organism-based. Conditions: in vivo. In a few lines:
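Rats given the prodrug iv (10 mg/kg) and orally (50 mg/kg, PEG-400; fasted, food returned a few hours after dosing). Liver NTP followed over time by LC-MS/MS. Bioavailability taken as the ratio of liver NTP AUC, oral versus iv.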

The test system of another data set is Liver. The data set is described as follows: Drug level in Sprague-Dawley rat liver at 50 mg/kg, po after 3 hrs. It is filed as ADME, organism-based. Set-up: dose 50 mg/kg, route oral. Conditions: in vivo. The gist of the method: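 Sprague–Dawley rats dosed by oral gavage in PEG-400. Liver (~1 g) taken at 3 h, snap-frozen, then homogenized in 3 volumes ice-cold 70% methanol with 20 mM EDTA/EGTA. Clarified supernatant dried and reconstituted. NTP measured by ion-pair LC-MS/MS ([…]/78.8) against a 0.01–30 μM 2'-C-methyl-ATP calibration curve; reported as nmol/g liver.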

Data set [2] can be described thus: Aqueous solubility of the compound. It is filed as physicochemical.
Data set [3] in a line: Solubility in citrate buffer at pH 5.1. In kind it is physicochemical.
Data set [4] can be described thus: Chemical stability at pH 7.0. Conditions: buffer. It is filed as physicochemical. The gist of the method:
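Half-life measured in pH 7 buffer at 25 °C.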

≈ marks a conversion by molar mass, not a printed value.

Regarding `Cc1cncc(C2CCOP(=O)(OC[C@H]3O[C@@H](n4cnc5c(N)ncnc54)[C@](C)(O)[C@@H]3O)O2)c1` (some centres not stated), in the data set with Hepatocyte, the Activity amounted to 73 nmol/g. Still for that read-out and setting: to `C[C@@]1(O)[C@H](O)[C@@H](COP2(=O)OCCC(c3cc(F)ccc3F)O2)O[C@H]1n1cnc2c(N)ncnc21` (some centres not stated) belongs 139 nmol/g; to `COc1cc(C2CCOP(=O)(OC[C@H]3O[C@@H](n4cnc5c(N)ncnc54)[C@](C)(O)[C@@H]3O)O2)ccn1` (some centres not stated), 93 nmol/g. With `C[C@@]12OC(=O)O[C@@H]1[C@@H](COP1(=O)OCC[C@@H](c3ccncc3)O1)O[C@H]2n1cnc2c(N)ncnc21` (some centres not stated), in data set [1], the bioavailability was 39%. Further, the values for the Activity with Liver and with Hepatocyte were 28.3 nmol/g and 185 nmol/g, respectively. Besides, the solubility in data set [2] and in data set [3] was 450 µg/mL (≈ 892 µM) throughout. Also, the half-life in data set [4] was 13 h. For the compound `C[C@@]1(O)[C@H](O)[C@@H](COP2(=O)OCC[C@@H](c3cccc(Cl)c3)O2)O[C@H]1n1cnc2c(N)ncnc21` (some centres not stated), the values for the Activity with Liver and in the data set with Hepatocyte were 2.9 nmol/g and 389 nmol/g, respectively. The matching figures for `C[C@@]12OC(=O)O[C@@H]1[C@@H](COP1(=O)OCCC(c3cc(Cl)cc(Cl)c3)O1)O[C@H]2n1cnc2c(N)ncnc21` (some centres not stated): 5 nmol/g and 49 nmol/g.

With `C[C@@]1(O)[C@H](O)[C@@H](COP2(=O)OCCC(c3ccccc3Br)O2)O[C@H]1n1cnc2c(N)ncnc21` (some centres not stated), in the data set with Hepatocyte, the Activity worked out at 122 nmol/g. Consider `CCCCCOC(=O)Nc1ncnc2c1ncn2[C@@H]1O[C@H](COP2(=O)OCCC(c3cccc(Cl)c3)O2)[C@@H](O)[C@@]1(C)O` (some centres not stated), for which the Activity with Liver turned out to be 1.6 nmol/g; in the data set on Hepatocyte, 73 nmol/g. As for `C[C@@]12OC(=O)O[C@@H]1[C@@H](COP1(=O)OCCC(c3cccc(F)c3)O1)O[C@H]2n1cnc2c(N)ncnc21` (some centres not stated), the Activity worked out at 22.9 nmol/g with Liver and 313 nmol/g in the data set on Hepatocyte.

On to `C[C@@]1(O)[C@H](O)[C@@H](COP2(=O)OCCC(c3ccccn3)O2)O[C@H]1n1cnc2c(N)ncnc21` (some centres not stated), for which the Activity with Hepatocyte was 93 nmol/g. Take `C[C@@]1(O)[C@H](O)[C@@H](COP2(=O)OCCC(c3cc(Cl)cc(Cl)c3)O2)O[C@H]1n1cnc2c(N)ncnc21` (some centres not stated): the Activity in the data set with Liver amounted to 2.4 nmol/g; with Hepatocyte, 585 nmol/g. Regarding `C[C@@]1(O)[C@H](O)[C@@H](COP2(=O)OCCC(c3cccnc3)O2)O[C@H]1n1cnc2c(N)ncnc21` (some centres not stated), the Activity in the data set on Hepatocyte was found to be 73 nmol/g. Consider `C[C@@]1(O)[C@H](O)[C@@H](COP2(=O)OCCC(c3cccc(F)c3F)O2)O[C@H]1n1cnc2c(N)ncnc21` (some centres not stated), for which the results for the Activity in the data set on Liver and in the data set with Hepatocyte were 8.2 nmol/g and 323 nmol/g, respectively. Regarding `C[C@@]1(O)[C@H](O)[C@@H](COP2(=O)OCCC(c3cccc(Br)c3)O2)O[C@H]1n1cnc2c(N)ncnc21` (some centres not stated), the Activity in the data set with Hepatocyte turned out to be 99 nmol/g.

In the case of `C[C@@]12OC(=O)O[C@@H]1[C@@H](COP1(=O)OCC[C@@H](c3cccc(Cl)c3)O1)O[C@H]2n1cnc2c(N)ncnc21` (some centres not stated), the Activity stood at 29.2 nmol/g with Liver and 296 nmol/g with Hepatocyte.

As to `C[C@@]12OC(=O)O[C@@H]1[C@@H](COP1(=O)OCCC(c3ccc(Cl)c(Cl)c3)O1)O[C@H]2n1cnc2c(N)ncnc21` (some centres not stated), the Activity in the data set with Liver is 11.8 nmol/g; with Hepatocyte it was 97 nmol/g. Regarding `C[C@@]1(O)[C@H](O)[C@@H](COP2(=O)OCC[C@@H](c3ccncc3)O2)O[C@H]1n1cnc2c(N)ncnc21` (single isomer, unassigned), the Activity is reported as 3.6 nmol/g in the data set with Liver and 47 nmol/g with Hepatocyte. For the compound `C[C@@]12OC(=O)O[C@@H]1[C@@H](COP1(=O)OCCC(c3cc(F)cc(F)c3)O1)O[C@H]2n1cnc2c(N)ncnc21` (some centres not stated), the Activity in the data set on Liver is listed as 11.2 nmol/g; with Hepatocyte it was 113 nmol/g. Turning to `C[C@@]1(O)[C@H](O)[C@@H](COP2(=O)OCCC(c3cc(F)cc(F)c3)O2)O[C@H]1n1cnc2c(N)ncnc21` (some centres not stated), the Activity was found to be 4.1 nmol/g in the data set with Liver and 250 nmol/g with Hepatocyte.

Consider `C[C@@]1(O)[C@H](O)[C@@H](CO)O[C@H]1n1cnc2c(N)ncnc21`, for which the Activity in the data set with Hepatocyte was 209 nmol/g. `C[C@@]1(O)[C@H](O)[C@@H](COP2(=O)OCCC(c3cccc(F)c3)O2)O[C@H]1n1cnc2c(N)ncnc21` (some centres not stated): the Activity in the data set with Liver is 4.1 nmol/g; with Hepatocyte it was 328 nmol/g. The matching figures for `CC(C)[C@H](N)C(=O)O[C@@H]1[C@@H](COP2(=O)OCCC(c3cccc(Cl)c3)O2)O[C@@H](n2cnc3c(N)ncnc32)[C@]1(C)O` (some centres not stated): 3.1 nmol/g and 117 nmol/g. On to `C[C@@]1(O)[C@H](O)[C@@H](COP2(=O)OCCC(c3ccc(Cl)c(Cl)c3)O2)O[C@H]1n1cnc2c(N)ncnc21` (some centres not stated), for which the Activity in the data set with Liver was 2 nmol/g; in the data set with Hepatocyte, 396 nmol/g. Turning to `C[C@@]1(O)[C@H](O)[C@@H](COP2(=O)OCCC(c3cccc(C#N)c3)O2)O[C@H]1n1cnc2c(N)ncnc21` (some centres not stated), in the data set on Hepatocyte, the Activity was determined as 137 nmol/g. In the case of `C[C@@]1(O)[C@H](O)[C@@H](COP2(=O)OCCC(c3ccc(C#N)cc3)O2)O[C@H]1n1cnc2c(N)ncnc21` (some centres not stated), the Activity in the data set on Hepatocyte is given as 41 nmol/g. On the same count and under the same terms, to `C[C@@]1(O)[C@H](O)[C@@H](COP2(=O)OCCC(c3ccc(Cl)c(F)c3)O2)O[C@H]1n1cnc2c(N)ncnc21` (some centres not stated) belongs 328 nmol/g; to `C[C@@]1(O)[C@H](O)[C@@H](COP2(=O)OCCC(c3cc(F)ccc3Br)O2)O[C@H]1n1cnc2c(N)ncnc21` (some centres not stated), 72 nmol/g; to `C[C@@]1(O)[C@H](O)[C@@H](COP2(=O)OCCC(c3cncc(Br)c3)O2)O[C@H]1n1cnc2c(N)ncnc21` (some centres not stated), 194 nmol/g.

Source of the values: ChEMBL document CHEMBL1148715, “Liver-targeted prodrugs of 2'-C-methyladenosine for therapy of hepatitis C virus infection” (J Med Chem, 2007).
